The source of these data is ChEMBL document CHEMBL1136516, “Synthesis, pharmacology and pharmacokinetics of 3-(4-aryl-piperazin-1-ylalkyl)-uracils as uroselective alpha1A-antagonists” (Bioorg Med Chem Lett, 2003).

For series [1], the target named is T1, Alpha-1D adrenergic receptor (Homo sapiens, UniProt P25100).
T1 sequence (P25100 whole entry): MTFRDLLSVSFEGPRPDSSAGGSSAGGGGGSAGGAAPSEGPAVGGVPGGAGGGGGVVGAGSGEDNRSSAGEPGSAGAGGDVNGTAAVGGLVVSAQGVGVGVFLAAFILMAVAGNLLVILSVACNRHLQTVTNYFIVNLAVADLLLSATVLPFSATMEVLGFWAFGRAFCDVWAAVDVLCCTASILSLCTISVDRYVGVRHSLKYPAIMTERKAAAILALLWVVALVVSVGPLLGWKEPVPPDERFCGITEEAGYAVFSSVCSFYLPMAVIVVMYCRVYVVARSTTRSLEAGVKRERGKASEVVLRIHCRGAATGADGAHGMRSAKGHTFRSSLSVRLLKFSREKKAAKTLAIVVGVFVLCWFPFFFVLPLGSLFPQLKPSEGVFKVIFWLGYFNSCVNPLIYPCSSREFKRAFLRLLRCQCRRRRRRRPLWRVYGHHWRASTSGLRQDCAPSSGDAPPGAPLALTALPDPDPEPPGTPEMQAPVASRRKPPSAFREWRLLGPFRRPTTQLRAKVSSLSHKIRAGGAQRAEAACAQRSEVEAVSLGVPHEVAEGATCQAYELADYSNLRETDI
The series can be described thus: Inhibition of [3H]prazosin binding to CHO-K1 whole cells expressing human cloned Alpha-1D adrenergic receptor. The format is cell-based.

Series [2] concerns the target T2, Alpha-1A adrenergic receptor (Homo sapiens, UniProt P35348).
T2 sequence (P35348 whole entry): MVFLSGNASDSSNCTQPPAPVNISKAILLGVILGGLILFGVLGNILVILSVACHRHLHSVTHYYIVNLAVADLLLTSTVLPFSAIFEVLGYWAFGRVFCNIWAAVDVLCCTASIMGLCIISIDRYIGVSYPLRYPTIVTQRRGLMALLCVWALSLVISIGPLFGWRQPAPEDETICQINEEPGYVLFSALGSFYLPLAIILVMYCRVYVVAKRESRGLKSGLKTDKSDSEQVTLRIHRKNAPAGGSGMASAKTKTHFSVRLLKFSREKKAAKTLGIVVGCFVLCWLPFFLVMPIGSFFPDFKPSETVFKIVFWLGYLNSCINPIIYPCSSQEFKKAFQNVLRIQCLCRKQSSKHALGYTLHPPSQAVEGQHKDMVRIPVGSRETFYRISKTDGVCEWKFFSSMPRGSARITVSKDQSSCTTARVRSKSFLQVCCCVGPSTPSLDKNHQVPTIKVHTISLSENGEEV
Put plainly: Inhibition of [3H]prazosin binding to CHO-K1 whole cells expressing human cloned Alpha-1A adrenergic receptor. The class given is cell-based.

The target of series [3] is T3, Alpha-1B adrenergic receptor (Homo sapiens, UniProt P35368).
T3 sequence (P35368 whole entry): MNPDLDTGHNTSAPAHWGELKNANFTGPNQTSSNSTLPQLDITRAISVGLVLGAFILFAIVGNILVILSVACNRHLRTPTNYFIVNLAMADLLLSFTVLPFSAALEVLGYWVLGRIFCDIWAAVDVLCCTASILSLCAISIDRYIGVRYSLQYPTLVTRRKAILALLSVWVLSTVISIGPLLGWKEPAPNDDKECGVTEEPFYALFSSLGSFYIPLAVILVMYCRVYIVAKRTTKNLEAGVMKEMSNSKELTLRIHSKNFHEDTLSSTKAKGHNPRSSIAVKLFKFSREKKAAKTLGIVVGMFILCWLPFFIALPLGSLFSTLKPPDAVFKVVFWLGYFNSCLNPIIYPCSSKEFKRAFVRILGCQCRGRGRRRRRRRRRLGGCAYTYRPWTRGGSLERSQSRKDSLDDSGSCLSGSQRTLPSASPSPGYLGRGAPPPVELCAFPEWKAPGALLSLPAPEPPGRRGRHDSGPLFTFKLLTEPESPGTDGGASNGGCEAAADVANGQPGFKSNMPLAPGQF
The series can be described thus: Inhibition of [3H]prazosin binding to CHO-K1 whole cells expressing human cloned Alpha-1B adrenergic receptor. The class given is cell-based.

For another series, the species on record is Canis familiaris. The series can be described thus: In vitro relative rate of metabolism was determined in dog liver microsomes. The class given is ADME, Canis lupus familiaris. Background: Microsomes from liver hold many membrane-bound enzymes, among them those of drug oxidation.
The nature of series [4]: Oral bioavailability in dog (i.v. dosing). The format is ADME, organism-based, Canis lupus familiaris. The note with it: in vivo. The method, boiled down:
(§1)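 Single dose of 0.3 mg/kg given to dogs both iv and po in a cross-over design, four dogs per compound, with the compound dosed as a salt. Terminal half-life, volume of distribution (calculated after iv dosing only), clearance and oral bioavailability were taken from these single-dose pharmacokinetic profiles.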

A short description of series [5]: Oral bioavailability in dog. The note with it: in vivo. The format is ADME, organism-based, Canis lupus familiaris. The method, boiled down:
as §1

The nature of series [6]: Half life period by po administration in dog at a dose of 0.3 mg/kg. The arrangement: dose 0.3 mg/kg, route oral. The note with it: in vivo. The class given is ADME, organism-based, Canis lupus familiaris. The method, boiled down: as §1
Series [7] is described as follows: Plasma clearance by iv administration in dog at a dose of 0.3 mg/kg. The class given is ADME, organism-based, Canis lupus familiaris. More on the design: dose 0.3 mg/kg, route intravenous. The method, boiled down: as §1
For series [8], the target named is Alpha adrenergic receptor (1a and 1d) (Homo sapiens) (UniProt P35348+P25100). Put plainly: Ratio of binding affinities for human cloned alpha1D- adrenoceptor to that of human cloned alpha1A- adrenoceptor (alpha-1D/alpha-1A). The format is protein assay. The method, boiled down:
(§2)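 Ratio of α1B (or α1D) to α1A binding affinity, calculated from pKi values for [3H]-prazosin displacement at cloned human subtypes expressed in CHO-K1 membranes or whole cells.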

The target in series [9] is T4, Alpha-1D adrenergic receptor (Rattus norvegicus) (UniProt P23944).
T4 sequence (whole entry): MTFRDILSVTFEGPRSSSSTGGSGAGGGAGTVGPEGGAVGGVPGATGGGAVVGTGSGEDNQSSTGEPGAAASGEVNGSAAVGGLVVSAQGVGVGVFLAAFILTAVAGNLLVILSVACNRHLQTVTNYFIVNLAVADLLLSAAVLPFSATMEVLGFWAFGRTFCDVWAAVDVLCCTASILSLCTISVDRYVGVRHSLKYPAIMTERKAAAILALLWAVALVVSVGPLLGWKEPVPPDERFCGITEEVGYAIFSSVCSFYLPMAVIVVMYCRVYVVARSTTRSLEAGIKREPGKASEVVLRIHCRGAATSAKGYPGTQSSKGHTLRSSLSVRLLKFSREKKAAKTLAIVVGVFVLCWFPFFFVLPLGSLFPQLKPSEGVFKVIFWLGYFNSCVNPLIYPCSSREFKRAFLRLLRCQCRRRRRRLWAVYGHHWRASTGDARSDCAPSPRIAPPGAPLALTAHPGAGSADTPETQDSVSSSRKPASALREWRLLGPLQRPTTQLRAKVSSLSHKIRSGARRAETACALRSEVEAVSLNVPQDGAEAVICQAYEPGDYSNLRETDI
Put plainly: Antagonist inhibition noradrenaline-stimulated contractions of rat aortic strings for Alpha-1D adrenergic receptor. The class given is functional.

In series [10] the target is Adrenergic receptors; alpha-1 A & B (Homo sapiens) (UniProt P35348+P35368). Put plainly: Ratio of binding affinities for human cloned alpha1B- adrenoceptor to that of human cloned alpha1A- adrenoceptor (alpha-1B/alpha-1A). The format is protein assay. The method, boiled down:
as §2

A short description of series [11]: Half life period by iv administration in dog at a dose of 0.3 mg/kg. The format is ADME, organism-based, Canis lupus familiaris. The arrangement: dose 0.3 mg/kg, route intravenous. The note with it: in vivo. The method, boiled down: as §1
The nature of series [12]: Volume of distribution by as 4 fold increase by iv administration in dogs. The format is ADME, organism-based, Canis lupus familiaris. The note with it: dog, in vivo. The method, boiled down: as §1
The test system of series [13] is Alpha-1D/alpha-1A adrenergic receptors (rat/rabbit). The series can be described thus: Ratio of antagonistic activities against alpha-1D vs alpha-1A determined in rat aorta and rabbit bladder neck respectively.
The test system of series [14] is Alpha-1A adrenergic receptor (Oryctolagus cuniculus). Put plainly: Antagonist inhibition of noradrenaline-stimulated contractions of rabbit bladderneck (RBN) for Alpha-1A adrenergic receptor.

Regarding `Cc1c[nH]c(=O)n(CCCN2CCN(c3ccccc3OCC(F)(F)F)CC2)c1=O`, the figures for the inhibition constant (Ki) in [1], in series [2] and in [3] were 12.6 nM, 0.251 nM and 31.6 nM, respectively.

Turning to `Cc1cc(=O)n(CCCN2CCN(c3ccc(F)cc3OCC(F)(F)F)CC2)c(=O)[nH]1`, the Ki in [1] is 50.1 nM; in [2], 1.58 nM; in series [3], 158 nM.

On to `C[C@]1(O)C(=O)N(CCCN2CCN(c3ccc(F)cc3OCC(F)(F)F)CC2)C(=O)N[C@H]1O`, for which the Relative rate metabolism in the series listed under Canis familiaris worked out at 0. Besides, the bioavailability in series [4] turned out to be 100%; in series [5], 111%. Moreover, the half-life in series [6] is 10 h; in series [11], 11 h. Moreover, the clearance in series [7] was 4.17 mL/min/kg. Also, the Ki was 126 nM in series [1], 5.01 nM in series [2] and 251 nM in series [3]. The Ratio in series [8] worked out at 33; in series [10] it was 63; in series [13], 79. In addition, the pA2/pKB was 6.6 in series [9] and 8.5 in [14]. This compound also gave a Vd in series [12] of 4 L/kg.

For the compound `CN(C)c1c[nH]c(=O)n(CCCN2CCN(c3ccc(F)cc3OCC(F)(F)F)CC2)c1=O`, the inhibition constant (Ki) in series [1] was 100 nM; in [3], 200 nM.

On to `Cc1c[nH]c(=O)n(CCN2CCN(c3ccc(F)cc3OCC(F)(F)F)CC2)c1=O`, for which the inhibition constant Ki in series [1] is 2.51 nM; in series [2] it was 0.501 nM; in series [3], 15.8 nM.

On to `Cc1n[nH]c(=O)n(CCCN2CCN(c3ccccc3OCC(F)(F)F)CC2)c1=O`, for which the results for the inhibitory constant (Ki) in [1], in [2] and in series [3] were 7.94 nM, 0.316 nM and 39.8 nM, respectively.

Consider `O=c1[nH]c2ccccc2c(=O)n1CCCN1CCN(c2ccccc2OCC(F)(F)F)CC1`, for which the figures for the Ki in series [1], in [2] and in series [3] were 2 nM, 0.0631 nM and 5.01 nM, respectively. The results for the Ratio in [8], in [10] and in [13] were 32, 79 and 4, respectively. Also, the pA2/pKB in series [9] was 8.4; in series [14] it was 9.

As for `Cc1c[nH]c(=O)n(CC(C)(C)CN2CCN(c3ccccc3OCC(F)(F)F)CC2)c1=O`, the values for the Ki in series [1], in series [2] and in series [3] were 126 nM, 3.98 nM and 398 nM, respectively.

Turning to `Cc1cn(CCCN2CCN(c3ccccc3OCC(F)(F)F)CC2)c(=O)[nH]c1=O`, the inhibition constant Ki was 20 nM in series [1], 2 nM in [2] and 100 nM in [3].

With `COc1c[nH]c(=O)n(CCCN2CCN(c3ccc(F)cc3OCC(F)(F)F)CC2)c1=O`, the figures for the Ki in series [1] and in series [3] were 31.6 nM and 158 nM, respectively.

`Cc1c[nH]c(=O)n(CCCN2CCN(c3ccc(F)cc3OCC(F)(F)F)CC2)c1=O`: the bioavailability in [4] was determined as 100%; in [5] it was 78%. For the same compound, the half-life was 2.8 h in series [6] and 2.5 h in series [11]. The clearance in series [7] was 4.33 mL/min/kg. Besides, in [1], the Ki was 63.1 nM. Moreover, in [12], the distribution volume (Vd) is 0.93 L/kg.

By Ki is commonly meant a measure of affinity in units of concentration, obtained from inhibition or displacement. A low value points to tighter binding. Usually half-life stands for the time in which the quantity being followed falls by half. Low readings indicate fast loss, high ones slow loss. A word on the clearance: it is a measure of how efficiently the substance is removed, as volume per time. A high value points to efficient removal. The Vd is the apparent volume that relates the amount in the body to the concentration in plasma or blood.
